Key:
Rattus norvegicus [1] = test: Total radioactivity in tissues of male sd rats dosed orally with H-labeled compound at 21 mg/kg after 30 min in kidney; format: functional; details: route oral
In short: (§1)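 Male Sprague-Dawley rats received ³H-labelled drug (phenoxy ring, 3.96 μCi/mg) in PEG-400 by gavage at 21 mg/kg. Animals were killed at 5, 15, 30 min and at 1, 2, 4, 24 and 48 h. Homogenates were pooled per group, and total radioactivity was measured as the mean of duplicate combustions, in μg equiv/g. Two or three rats were used per point, except one rat at 24 and 48 h.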

[2] = Measure of AUCpo/AUCiv x 100% of the parent compound before (free) and after (total) beta-glucuronidase treatment; total 54%; format: ADME, organism-based; details: in vivo, po; read-out: Bioavailabiility
Rattus norvegicus [3] = test: Amount of radioactivity elute with H-labeled at 21 mg/kg after 1 hr using RP-HPLC. at a dose of 2.02 ug/g in lung of male sd rat.
Rattus norvegicus [4] = test: Total radioactivity in tissues of male sd rats dosed orally with H-labeled compound at 21 mg/kg after 5 min in liver; format: functional; details: route oral; in short: as §1
Rattus norvegicus [5] = test: Total radioactivity in tissues of male sd rats dosed orally with H-labeled compound at 21 mg/kg after 48 hr in liver; format: functional; details: route oral; in short: as §1
Rattus norvegicus [6] = test: Total radioactivity in tissues of male sd rats dosed intravenously with H-labeled compound at 21 mg/kg after 4 hr in liver; format: functional; details: route intravenous
In short: (§2)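 ³H label in the phenoxy ring, dissolved in PEG-400, specific activity 3.96 μCi/mg, given iv via femoral vein at 21 mg/kg to male Sprague-Dawley rats. Animals were killed at 2, 10, 30 min, 1, 2 and 4 h. Tissues from each group were pooled and homogenized, and total radioactivity was measured by combustion, averaged over duplicate combustions. Results are expressed as μg equiv/g. Two or three rats were used per time point.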

Rattus norvegicus [7] = test: Total radioactivity in tissues of male sd rats dosed intravenously with H-labeled compound at 21 mg/kg after 10 min in plasma; format: functional; details: route intravenous
Rattus norvegicus [8] = test: Total radioactivity in tissues of male sd rats dosed orally with H-labeled compound at 21 mg/kg after 5 min in kidney; format: functional; details: route oral; in short: as §1
Rattus norvegicus [9] = test: Total radioactivity in tissues of male sd rats dosed orally with H-labeled compound at 21 mg/kg after 1 hr in plasma; format: functional; details: route oral; in short: as §1
Rattus norvegicus [10] = test: Total radioactivity in tissues of male sd rats dosed orally with H-labeled compound at 21 mg/kg after 4 hr in kidney; format: functional; details: route oral; in short: as §1
Rattus norvegicus [11] = test: Total radioactivity in tissues of male sd rats dosed orally with H-labeled compound at 21 mg/kg after 24 hr r in lung; format: functional; details: route oral; in short: as §1
Rattus norvegicus [12] = test: Amount of radioactivity elute with H-labeled at 21 mg/kg after 4 hr using RP-HPLC. at a dose of […] in lung of male sd rat.
Rattus norvegicus [13] = test: Total radioactivity in tissues of male sd rats dosed orally with H-labeled compound at 21 mg/kg after 5 min in plasma; format: functional; details: route oral; in short: as §1
Rattus norvegicus [14] = species on record: Rattus norvegicus; test: Percentage inhibition against antigen induced dyspnea in hyperactive inbred rat at a dose of […]; format: functional; details: dose 0.15 mg/kg
Rattus norvegicus [15] = test: Total radioactivity in tissues of male sd rats dosed intravenously with H-labeled compound at 21 mg/kg after 4 hr in plasma; format: functional; details: route intravenous; in short: as §2
Rattus norvegicus [16] = test: Total radioactivity in tissues of male sd rats dosed orally with H-labeled compound at 21 mg/kg after 4 hr in liver; format: functional; details: route oral; in short: as §1
Rattus norvegicus [17] = test: Total radioactivity in tissues of male sd rats dosed intravenously with H-labeled compound at 21 mg/kg after 2 min in kidney; format: functional; details: route intravenous
In short: (§3)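 Male Sprague-Dawley rats given ³H compound iv via femoral vein in PEG-400, 21 mg/kg, 3.96 μCi/mg. Killed at 2, 10, 30 min, 1, 2 and 4 h. Total radioactivity measured by combustion of composited tissue homogenates, in duplicate. Two or three rats per time point, one at 10 and 30 min.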

Rattus norvegicus [18] = test: Total radioactivity in tissues of male sd rats dosed intravenously with H-labeled compound at 21 mg/kg after 2 hr in liver; format: functional; details: route intravenous; in short: as §3
[19] = target: T1, Polyunsaturated fatty acid 5-lipoxygenase (Rattus norvegicus, UniProt P12527); test: Tested for its inhibitory activity against arachidonic acid in rat 5-lipoxygenase.
T1 sequence (P12527 whole entry): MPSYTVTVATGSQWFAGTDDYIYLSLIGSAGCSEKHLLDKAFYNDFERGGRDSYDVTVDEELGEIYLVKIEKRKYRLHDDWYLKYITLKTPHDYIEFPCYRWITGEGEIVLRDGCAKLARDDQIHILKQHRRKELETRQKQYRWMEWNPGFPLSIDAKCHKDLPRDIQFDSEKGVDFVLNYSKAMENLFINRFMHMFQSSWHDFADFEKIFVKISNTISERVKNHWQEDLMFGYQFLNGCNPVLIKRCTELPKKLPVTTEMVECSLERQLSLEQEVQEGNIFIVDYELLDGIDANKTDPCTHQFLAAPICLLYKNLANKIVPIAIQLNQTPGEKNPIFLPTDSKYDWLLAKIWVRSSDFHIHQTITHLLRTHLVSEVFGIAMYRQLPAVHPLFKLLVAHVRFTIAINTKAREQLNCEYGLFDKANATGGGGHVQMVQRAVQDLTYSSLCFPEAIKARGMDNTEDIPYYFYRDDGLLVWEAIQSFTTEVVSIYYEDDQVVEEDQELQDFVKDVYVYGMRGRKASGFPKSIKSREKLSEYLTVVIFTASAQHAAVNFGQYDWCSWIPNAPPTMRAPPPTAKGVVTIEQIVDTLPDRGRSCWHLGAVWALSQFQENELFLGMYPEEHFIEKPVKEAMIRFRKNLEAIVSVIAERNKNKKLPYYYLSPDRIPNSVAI
In short: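 10000g supernatant from rat PMN leukocytes incubated 10 min with [14C]arachidonic acid. 5-Lipoxygenase activity taken as percentage conversion to 5-HETE plus 5,12-diHETEs.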

Rattus norvegicus [20] = test: Percentage inhibition against antigen induced dyspnea in hyperactive inbred rat at a dose of 0.05 mg/kg; format: functional
In short: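 Inbred hyperreactive rats, six per group, dosed po 2 h before aerosol ovalbumin challenge, with drug suspension or vehicle (0.4% Methocel/0.5% Tween 80, 10 mL/kg). Methysergide 3 mg/kg iv given 5 min before antigen. Dyspnea duration recorded by pneumotachograph. % inhibition of duration is relative to vehicle controls. Student's t test used; ED50 from linear regression.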

Rattus norvegicus [21] = test: Total radioactivity in tissues of male sd rats dosed intravenously with H-labeled compound at 21 mg/kg after 10 min in liver; format: functional; details: route intravenous; in short: as §3
Rattus norvegicus [22] = test: Total radioactivity in tissues of male sd rats dosed orally with H-labeled compound at 21 mg/kg after 30 min in plasma; format: functional; details: route oral; in short: as §1
Rattus norvegicus [23] = test: Total radioactivity in tissues of male sd rats dosed orally with H-labeled compound at 21 mg/kg after 15 min in kidney; format: functional; details: route oral; in short: as §1
Rattus norvegicus [24] = test: Total radioactivity in tissues of male sd rats dosed orally with H-labeled compound at 21 mg/kg after 24 hr r in liver; format: functional; details: route oral; in short: as §1
Rattus norvegicus [25] = test: % compound was determined by the amount of radioactivity elute with H-labeled at 21 mg/kg after 5 min using RP-HPLC. at a dose of 380 ug/g in lung of male sd rat.; format: functional

For `Oc1cc2c(cc1CCCOc1ccccc1)OC(CCc1ccccc1)C2` (stereo not given), the Total radioactivity (Rattus norvegicus [1]) was 0.85 ug equiv g-1, the bioavailability [2] was 5% and the Activity (Rattus norvegicus [3]) was 56.3%. The Total radioactivity (Rattus norvegicus [4]) was 12.12 ug equiv g-1, the Total radioactivity (Rattus norvegicus [5]) was 0.11 ug equiv g-1 and the Total radioactivity (Rattus norvegicus [6]) was 9.87 ug equiv g-1. The Total radioactivity (Rattus norvegicus [7]) was 9.65 ug equiv g-1, the Total radioactivity (Rattus norvegicus [8]) was 9.12 ug equiv g-1 and the Total radioactivity (Rattus norvegicus [9]) was 1.41 ug equiv g-1. For the same molecule, the Total radioactivity (Rattus norvegicus [10]) was 2.75 ug equiv g-1, the Total radioactivity (Rattus norvegicus [11]) was 0.1 ug equiv g-1 and the Activity (Rattus norvegicus [12]) was 8.9%. For the same molecule, the Total radioactivity (Rattus norvegicus [13]) was 7.74 ug equiv g-1, the inhibition in vivo at […] (Rattus norvegicus [14]) was 55% and the Total radioactivity (Rattus norvegicus [15]) was 1.18 ug equiv g-1. For the same molecule, the Total radioactivity (Rattus norvegicus [16]) was 13.77 ug equiv g-1, the Total radioactivity (Rattus norvegicus [17]) was 51.19 ug equiv g-1 and the Total radioactivity (Rattus norvegicus [18]) was 3.31 ug equiv g-1. For the same molecule, the IC50 [19] was 23 nM, the inhibition in vivo at 0.05 mg/kg (Rattus norvegicus [20]) was 50% and the Total radioactivity (Rattus norvegicus [21]) was 143.94 ug equiv g-1. It also gave a Total radioactivity (Rattus norvegicus [22]) of 1.09 ug equiv g-1, a Total radioactivity (Rattus norvegicus [23]) of 5.5 ug equiv g-1 and a Total radioactivity (Rattus norvegicus [24]) of 0.68 ug equiv g-1. The Activity (Rattus norvegicus [25]) was 80.4%.

From ChEMBL document CHEMBL1125428, “Development of 2,3-dihydro-6-(3-phenoxypropyl)-2-(2-phenylethyl)-5-benzofuranol (L-670,630) as a potent and orally active inhibitor of 5-lipoxygenase” (J Med Chem, 1992)
